# From ChEMBL document CHEMBL1147971, “Evaluation of N-(phenylmethyl)-4-[5-(phenylmethyl)-4,5,6,7-tetrahydro-1H-imidazo[4,5-c]pyridin-4-yl]benzamide inhibitors of Mycobacterium tuberculosis growth” (Bioorg Med Chem Lett, 2007)
# Activity calls are given as the source filed them. No cut-off for these calls is given here.
# Experiments:
# [1] = tested on: Mycobacterium tuberculosis; assay: Antibacterial activity against Mycobacterium tuberculosis; type: functional
# Method in brief: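 M. tuberculosis broth cultures grown in 96-well microtitre plates with drug. Growth read indirectly by metabolic reduction of fluorescent Alamar blue. MIC taken as the minimum drug concentration giving 50% inhibition of growth.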
# [2] = Permeability across artificial cell membrane; type: ADME; conditions: for Papp: not told, read-out: permeability
# Method in brief: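 High-throughput artificial membrane assay measuring passive diffusion of compound across a phospholipid monolayer.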
# [3] = Cytotoxicity against HEPG2 cells; type: cell-based; conditions: human; for cytotoxicity: read-out: Inhibition; for CC50: read-out: TC50 (the source's name)
# Staphylococcus aureus = assay: Antibacterial activity against Staphylococcus aureus ATCC 29213; type: functional, organism-based
# [4] = Mycobacterium tuberculosis, read-out: MIC
Compound,"MIC [1, 4] [µM]",cytotoxicity [3] [%],CC50 [3] [µM],further results
COc1ccc(CNC(=O)c2ccc(C3c4nc[nH]c4CCN3Cc3cccc(Cl)c3Cl)cc2)cc1 (stereo in doubt; 8e),32,–,–,–
COc1ccc(CNC(=O)c2ccc(C3c4nc[nH]c4CCN3Cc3cccc(Cl)c3Cl)cc2)cc1 (stereo in doubt; 9b),–,–,–,permeability [2]: 8 ×10⁻⁶ cm/s; MIC [1]: 63 µM
O=C(NCc1ccccc1)c1ccc(C2c3nc[nH]c3CCN2Cc2cccc(Cl)c2Cl)cc1 (configuration not stated),32,–,–,–
COc1ccc(CNC(=O)c2ccc(C3c4nc[nH]c4CCN3Cc3cc(OC)c(OC)cc3OC)cc2)cc1 (configuration not stated),63,20,> 11.5,Activity (Staphylococcus aureus): Active
COc1ccc(CNC(=O)c2ccc(C3c4nc[nH]c4CCN3Cc3cccc(Cl)c3Cl)cc2)cc1 (stereo in doubt; 9a),–,–,–,Papp [2]: 8 ×10⁻⁶ cm/s
COc1ccc(CNC(=O)c2ccc(C3c4nc[nH]c4CCN3Cc3cccc(Cl)c3)cc2)cc1 (stereo in doubt; 9c),–,–,–,permeability [2]: 21 ×10⁻⁶ cm/s; MIC [1]: 32 µM
O=C(NCc1ccccc1)c1ccc(C2c3nc[nH]c3CCN2c2ccc3ccccc3c2)cc1 (configuration not stated),16,> 20,> 13.2,–
COc1ccc(CNC(=O)c2ccc(C3c4nc[nH]c4CCN3Cc3cccc(Cl)c3)cc2)cc1 (stereo in doubt; 9d),63,–,–,Papp [2]: 21 ×10⁻⁶ cm/s
COc1ccc(CNC(=O)c2ccc(C3c4nc[nH]c4CCN3c3ccc4ccccc4c3)cc2)cc1 (configuration not stated),32,25,> 12.4,–
O=C(NCc1ccccc1)c1ccc(C2c3nc[nH]c3CCN2Cc2cccc(Cl)c2)cc1 (configuration not stated),32,–,–,–
COc1ccc(CNC(=O)c2ccc(C3c4nc[nH]c4CCN3Cc3cccc(Cl)c3)cc2)cc1 (stereo in doubt; 8f),–,25,> 12.8,–
